# From ChEMBL document CHEMBL1128740, “[(Alkylamino)methyl]acrylophenones: potent and selective inhibitors of the epidermal growth factor receptor protein tyrosine kinase” (J Med Chem, 1995)
# What was measured:
# [1] = target: v-abl tyrosine kinase (Abelson murine leukemia virus) (UniProt P00521); experiment: In vitro inhibition of the v-abl tyrosine kinase activity using purified v-abl kinase
# [2] = In vitro inhibition of the Protein kinase C tyrosine kinase activity in A431 membranes; type: cell membranes
# [3] = target: Proto-oncogene tyrosine-protein kinase Src (Homo sapiens, UniProt P12931); experiment: In vitro inhibition of the c-src tyrosine kinase activity in A431 membranes using angiotensin II as phosphate acceptor as substrate; type: cell membranes
# Balb/MK = experiment: Tested for antiproliferative activity using mouse epidermal keratinocytes cell line (BALB/MK); type: functional, cell-based
# Procedure, shortened: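 BALB/MK mouse epidermal keratinocytes, which depend on EGF to proliferate. Compounds were kept as 10 mM DMSO stocks and freshly diluted. They were added 24 h after plating, at a final DMSO concentration of 0.5%. Growth was read by methylene blue staining after 3–5 days, and IC50 was determined.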
# A431 (Homo sapiens) = experiment: Inhibition of EGF-dependent tyrosine phosphorylation in A431 cells.
# [4] = target: Epidermal growth factor receptor (Homo sapiens, UniProt P00533); experiment: In vitro inhibition of the Epidermal growth factor receptor activity in A431 membranes
# Mus musculus = experiment: Inhibition of EGF-dependent tyrosine phosphorylation in xenografts of the BT-20 tumor in nude mice.; type: functional, organism-based
# Chain of Proto-oncogene tyrosine-protein kinase Src (P12931 2-536 limits assumed): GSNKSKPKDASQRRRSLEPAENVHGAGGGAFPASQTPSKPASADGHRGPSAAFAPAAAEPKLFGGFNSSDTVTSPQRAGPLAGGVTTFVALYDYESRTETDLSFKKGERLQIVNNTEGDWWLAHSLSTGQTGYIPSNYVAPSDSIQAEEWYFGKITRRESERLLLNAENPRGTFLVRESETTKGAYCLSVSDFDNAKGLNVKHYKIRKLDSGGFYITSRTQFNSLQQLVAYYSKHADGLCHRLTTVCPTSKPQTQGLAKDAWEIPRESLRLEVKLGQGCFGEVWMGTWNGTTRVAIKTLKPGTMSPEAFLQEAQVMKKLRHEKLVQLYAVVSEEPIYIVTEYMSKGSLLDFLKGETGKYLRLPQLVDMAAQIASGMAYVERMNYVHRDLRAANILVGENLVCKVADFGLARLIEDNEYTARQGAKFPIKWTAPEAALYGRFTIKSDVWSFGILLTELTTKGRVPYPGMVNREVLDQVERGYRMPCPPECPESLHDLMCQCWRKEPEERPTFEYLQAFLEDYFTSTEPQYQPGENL
# Chain of Epidermal growth factor receptor (P00533 whole entry): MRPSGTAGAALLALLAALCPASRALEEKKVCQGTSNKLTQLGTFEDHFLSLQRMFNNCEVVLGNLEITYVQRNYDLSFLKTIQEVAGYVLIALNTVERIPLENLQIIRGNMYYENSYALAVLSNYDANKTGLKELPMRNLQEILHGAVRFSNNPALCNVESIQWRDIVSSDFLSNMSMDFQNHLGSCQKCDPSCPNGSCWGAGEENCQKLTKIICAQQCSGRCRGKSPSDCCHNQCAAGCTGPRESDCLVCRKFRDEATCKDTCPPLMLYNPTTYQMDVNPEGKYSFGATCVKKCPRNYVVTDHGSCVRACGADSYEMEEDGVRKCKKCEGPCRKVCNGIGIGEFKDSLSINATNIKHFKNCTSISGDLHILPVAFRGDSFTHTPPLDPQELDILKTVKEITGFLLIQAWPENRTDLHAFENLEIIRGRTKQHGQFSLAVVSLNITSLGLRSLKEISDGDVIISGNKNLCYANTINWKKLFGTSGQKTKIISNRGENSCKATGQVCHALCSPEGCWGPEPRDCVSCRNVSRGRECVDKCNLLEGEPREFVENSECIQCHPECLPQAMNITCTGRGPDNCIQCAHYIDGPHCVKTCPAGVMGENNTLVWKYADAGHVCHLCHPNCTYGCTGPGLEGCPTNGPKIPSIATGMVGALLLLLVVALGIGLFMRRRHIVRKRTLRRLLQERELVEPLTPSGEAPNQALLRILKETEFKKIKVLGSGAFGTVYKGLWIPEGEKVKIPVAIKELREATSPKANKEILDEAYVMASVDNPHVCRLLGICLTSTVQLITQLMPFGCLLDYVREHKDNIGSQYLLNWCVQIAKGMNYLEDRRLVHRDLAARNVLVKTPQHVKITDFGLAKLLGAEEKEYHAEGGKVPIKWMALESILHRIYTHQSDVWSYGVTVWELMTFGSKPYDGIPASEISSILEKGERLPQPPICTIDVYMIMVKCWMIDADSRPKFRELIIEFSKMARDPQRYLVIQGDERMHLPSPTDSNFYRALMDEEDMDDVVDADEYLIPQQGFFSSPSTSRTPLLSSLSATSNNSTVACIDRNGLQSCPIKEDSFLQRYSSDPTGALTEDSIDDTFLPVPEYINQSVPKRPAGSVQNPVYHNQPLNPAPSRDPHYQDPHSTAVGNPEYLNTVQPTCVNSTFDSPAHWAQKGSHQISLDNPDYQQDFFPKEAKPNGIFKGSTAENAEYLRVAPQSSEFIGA
# Chain of v-abl tyrosine kinase (Abelson murine leukemia virus) (P00521 whole entry, looked up): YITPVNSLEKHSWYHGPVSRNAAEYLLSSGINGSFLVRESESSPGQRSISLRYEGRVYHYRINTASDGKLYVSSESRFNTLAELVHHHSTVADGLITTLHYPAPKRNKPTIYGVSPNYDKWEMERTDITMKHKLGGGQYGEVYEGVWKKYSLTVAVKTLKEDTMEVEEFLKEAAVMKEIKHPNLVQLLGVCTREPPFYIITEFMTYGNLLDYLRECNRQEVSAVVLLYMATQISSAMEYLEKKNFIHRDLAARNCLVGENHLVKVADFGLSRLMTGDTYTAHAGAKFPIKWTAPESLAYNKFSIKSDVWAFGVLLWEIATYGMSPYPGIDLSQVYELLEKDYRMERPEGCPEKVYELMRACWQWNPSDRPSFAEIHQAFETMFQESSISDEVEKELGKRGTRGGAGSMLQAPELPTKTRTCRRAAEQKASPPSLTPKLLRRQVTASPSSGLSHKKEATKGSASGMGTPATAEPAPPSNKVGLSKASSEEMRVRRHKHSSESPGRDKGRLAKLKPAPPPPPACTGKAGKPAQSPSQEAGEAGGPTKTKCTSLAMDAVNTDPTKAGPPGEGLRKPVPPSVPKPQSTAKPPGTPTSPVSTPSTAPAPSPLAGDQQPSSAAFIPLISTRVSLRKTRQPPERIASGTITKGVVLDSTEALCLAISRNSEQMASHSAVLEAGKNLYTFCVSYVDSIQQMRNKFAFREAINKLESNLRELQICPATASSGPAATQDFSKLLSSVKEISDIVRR
SMILES,IC50 [1] [µM],IC50 [2] [µM],IC50 [3] [µM],IC50 (A431 (Homo sapiens)) [µM],IC50 [4] [µM],IC50 (Mus musculus) [µM],IC50 (Balb/MK) [µM]
O=c1c(-c2ccc(O)cc2)coc2cc(O)cc(O)c12 [GENISTEIN],10,15,75,–,–,–,–
O=C(CCN1CCOCC1)c1ccc(OCc2ccccc2)cc1,> 100,420,> 100,> 100,1.5,–,33.9
C=C(CN1CCOCC1)C(=O)c1ccc(OCc2ccccc2)cc1,> 100,110,> 100,100,1.1,–,1.8
C=C(CN(C)C)C(=O)c1ccc(OCc2ccccc2)c(O)c1,> 50,86,50,> 100,0.67,–,3.3
CN(C)CCCC(=O)c1ccc(OCc2ccccc2)cc1,> 100,–,–,> 100,> 100,–,> 50
C=C(CN1CCNCC1)C(=O)c1ccc(OCc2ccccc2)cc1,> 100,310,> 100,> 100,1.5,–,0.95
CN(C)CCC(=O)c1ccc(OCc2ccccc2)c(O)c1,> 100,500,> 50,50,0.36,–,9.3
O=C(CCN1CCCCC1)c1ccc(OCc2ccccc2)cc1,> 100,> 500,> 100,100,1.8,–,25.6
C=C(CN(C)C)C(=O)c1ccccc1,> 100,500,> 100,–,5.6,> 100,9.3
CCOC(=O)C1CCN(CCC(=O)c2ccc(OCc3ccccc3)cc2)CC1,> 100,> 500,> 100,> 100,0.3,–,40.2
CN(C)CC(CSCCN)C(=O)c1ccc(OCc2ccccc2)cc1 (configuration not stated),> 50,> 100,> 100,25,8.8,–,4.1
C=C(CN1CCCCC1)C(=O)c1ccc(OCc2ccccc2)cc1,> 100,140,> 100,> 100,1.1,–,3.5
CN(C)CCC(=O)c1ccc(OCc2ccccc2)cc1,> 100,> 100,> 100,> 100,1.5,–,46.2
C=C(CN(C)C)C(=O)c1ccc(OCc2ccccc2)cc1,> 100,215,> 100,–,–,–,6.1

# Further lines, with some results ahead:
IC50 [1] [µM],IC50 [2] [µM],IC50 [3] [µM],IC50 (A431 (Homo sapiens)) [µM],IC50 [4] [µM],IC50 (Mus musculus) [µM],SMILES,IC50 (Balb/MK) [µM]
50,> 500,> 100,100,0.23,–,C=C(CN(C)C)C(=O)c1ccc(OS(=O)(=O)c2ccc(C(=O)O)cc2)cc1,> 50
–,–,–,100,100,–,CC(CN(C)C)C(=O)c1ccc(OS(=O)(=O)c2ccc(C(=O)O)cc2)cc1 (configuration not stated),> 50
> 50,> 500,> 50,100,7.3,–,CN(C)CC(CSc1ccccc1)C(=O)c1ccc(OCc2ccccc2)cc1 (configuration not stated),1.6
> 100,> 500,> 100,50,3.9,–,CN(C)CC(CNNC(N)=O)C(=O)c1ccc(OCc2ccccc2)cc1 (configuration not stated),2
> 100,> 500,> 100,25,8.8,–,COC(=O)c1ccccc1SCC(CN(C)C)C(=O)c1ccc(OCc2ccccc2)cc1 (configuration not stated),1.24
–,140,–,–,–,–,C=C(CN(C)C)C(=O)c1ccc(OS(=O)(=O)c2ccc(C(=O)O)c(O)c2)cc1,> 50
70,180,> 50,–,0.7,–,C=C(CN(C)C)C(=O)c1ccc(OS(=O)(=O)c2ccc(C(=O)N(C)C)cc2)cc1,2.8
> 100,> 500,> 100,100,2.1,–,Cc1ccc(SCC(CN(C)C)C(=O)c2ccc(OCc3ccccc3)cc2)cc1C (configuration not stated),1.21
